From ChEMBL document CHEMBL3774372, “Design, physico-chemical properties and biological evaluation of some new N-[(phenoxy)alkyl]- and N-{2-[2-(phenoxy)ethoxy]ethyl}aminoalkanols as anticonvulsant agents” (Bioorg Med Chem, 2016)

What was measured:
Mus musculus [1] = assay: Anticonvulsant activity in ip dosed mouse assessed as protection against subcutaneous pentylenetetrazol-induced seizures measured after […]; format: functional
Mus musculus [2] = assay: Anticonvulsant activity in ip dosed mouse assessed as protection against maximal electric shock-induced seizures; format: functional, organism-based
Procedure, shortened: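 Compound suspended in 0.5% methylcellulose and given ip to mice; screening doses 30, 100 and 300 mg/kg, read at 0.25–4 h. Protection was defined as abolition of hindlimb tonic extension.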

[3] = Neurotoxicity in ip dosed mouse after […] by rotarod test; format: toxicity, organism-based; conditions: in vivo
[4] = Neurotoxicity in ip dosed mouse by rotarod test; format: toxicity, organism-based; conditions: in vivo
Mus musculus [5] = assay: Anticonvulsant activity in ip dosed mouse assessed as protection against maximal electric shock-induced seizures measured after […]; format: functional

Cc1cccc(C)c1OCCN[C@H](C)CO
ED50 (Mus musculus [1]): > 50 mg/kg
EC50 (Mus musculus [2]): 5.34 mg/kg
TD50 at […] [3]: 29.5 mg/kg
TD50 [4]: 29.5 mg/kg
ED50 (Mus musculus [5]): 5.34 mg/kg
